Assay results: ChEMBL document CHEMBL3102843, “Synthesis and antifungal activity of substituted 2,4,6-pyrimidinetrione carbaldehyde hydrazones” (Bioorg Med Chem, 2014)
Converted amounts (≈) assume the structure as drawn. The source made the active and inactive calls. How the calls were made is not given here.

Key:
Nakaseomyces glabratus = assay: Antifungal activity against Candida glabrata ATCC 48435 after 48 to 72 hrs by broth microdilution method; type: functional
In short: (§1)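 Broth microdilution per NCCLS. Organisms were subcultured on Sabouraud agar. Inoculum was 5–7 colonies from YM agar in sterile water, adjusted to 0.5 McFarland at 530 nm (1–5×10⁶ cells/mL stock), held 30 min at RT, then diluted 1:50 in HEPES-buffered RPMI 1640. DMSO stocks were twofold-diluted, with final DMSO ≤1%. Plates ran 48–72 h at 35 °C, humid. MIC is the lowest concentration giving ≥80% growth reduction vs drug-free wells, scored visually. Fluconazole or amphotericin B ran as drug control.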

Candida albicans = assay: Antifungal activity against Candida albicans ATCC 10231 after 48 to 72 hrs by broth microdilution method; type: functional; in short: as §1

| Structure (SMILES) | MIC80 (Nakaseomyces glabratus) | MIC80 (Candida albicans) |
| --- | --- | --- |
| COc1cc(OC)c(C=C2C(=O)N(C)C(=O)N(C)C2=O)c(OC)c1 | inactive | inactive |
| CN1C(=O)C(/C=N/n2cnnc2)C(=O)N(C)C1=O | inactive | inactive |
| O=C1NC(=O)C(/C=N/c2nnc[nH]2)C(=O)N1 | inactive | inactive |
| CCCCN1C(=O)NC(=O)C(/C(=N/Nc2ccc([N+](=O)[O-])cc2[N+](=O)[O-])c2ccccc2)C1=O (stereo not drawn) | inactive | inactive |
| CN1C(=O)C(/C=N/N)C(=O)N(C)C1=O | 16 µg/mL (≈ 80.7 µM) | 125 µg/mL (≈ 631 µM) |
| COc1ccc(C=C2C(=O)N(C)C(=O)N(C)C2=O)c(OC)c1OC | inactive | inactive |
| CN1C(=O)C(/C=N/c2ccccc2)C(=O)N(C)C1=O | inactive | inactive |
| CN1C(=O)C(/C(=N/Nc2ccc(C(=O)O)cc2)c2ccccc2)C(=O)N(C)C1=O | inactive | inactive |
| C/C(=N\NC(=O)c1ccccc1)C1C(=O)N(C)C(=O)N(C)C1=O | inactive | inactive |
| COC(=O)N/N=C/C1C(=O)N(C)C(=O)N(C)C1=O | inactive | inactive |
| COc1ccc(C(=O)N/N=C(\C)C2C(=O)NC(=O)NC2=O)cc1 | inactive | inactive |
| O=C1NC(=O)C(/C=N/c2ccc(O)cc2)C(=O)N1 | inactive | inactive |
| COc1ccc(C(=O)N/N=C(\C)C2C(=O)N(C)C(=O)N(C)C2=O)cc1 | inactive | inactive |
| C/C(=N\NC(=O)c1ccc([N+](=O)[O-])cc1)C1C(=O)NC(=O)NC1=O | 125 µg/mL (≈ 375 µM) | inactive |
| O=C1NC(=O)C(/C=N/n2cnnc2)C(=O)N1 | inactive | inactive |
| C/C(=N\N)C1C(=O)N(C)C(=O)N(C)C1=O | inactive | inactive |
| CN/N=C(\C)C1C(=O)N(C)C(=O)N(C)C1=O | inactive | inactive |
| C/C(=N\Nc1ccc([N+](=O)[O-])cc1[N+](=O)[O-])C1C(=O)N(C)C(=O)N(C)C1=O | inactive | inactive |
| C/C(=N\c1ccc(O)cc1)C1C(=O)N(C)C(=O)N(C)C1=O | inactive | inactive |
| CN1C(=O)C(/C=N/C2N=NN=N2)C(=O)N(C)C1=O | inactive | inactive |
| O=C1NC(=O)C(=Cc2ccco2)C(=O)N1 | inactive | inactive |
| O=C1NC(=O)C(=Cc2ccc(O)cc2)C(=O)N1 | inactive | inactive |
| C/C(=N\NC(=O)c1ccccc1)C1C(=O)NC(=O)NC1=O | inactive | inactive |
| C/C(=N\c1ccncc1)C1C(=O)NC(=O)NC1=O | inactive | inactive |
| C/C(=N\c1ccc(O)cc1)C1C(=O)NC(=O)NC1=O | inactive | inactive |
| O=C1NC(=O)C(/C=N/c2ccc([N+](=O)[O-])cc2)C(=O)N1 | inactive | inactive |
| C/C(=N\NS(=O)(=O)c1ccc(C)cc1)C1C(=O)NC(=O)NC1=O | inactive | inactive |

| Structure (SMILES) | MIC80 (Nakaseomyces glabratus) | MIC80 (Candida albicans) |
| --- | --- | --- |
| O=C1NC(=O)C(=Cc2ccoc2)C(=O)N1 | inactive | inactive |
| O=C1NC(=O)C(/C=N/NC(=O)c2ccccc2)C(=O)N1 | inactive | inactive |
| CN1C(=O)C(/C=N/NC(=O)c2ccccc2)C(=O)N(C)C1=O | inactive | inactive |
| O=C1NC(=O)C(=Cc2cccc3ccccc23)C(=O)N1 | inactive | 125 µg/mL (≈ 469 µM) |
| O=C1NC(=O)C(/C=N/C2N=NN=N2)C(=O)N1 | inactive | inactive |
| N/N=C/C1C(=O)NC(=O)NC1=O | 16 µg/mL (≈ 94 µM) | 125 µg/mL (≈ 735 µM) |
| O=C1NC(=O)C(/C=N/c2ccccn2)C(=O)N1 | inactive | inactive |
| COc1ccc(/N=C(\C)C2C(=O)NC(=O)NC2=O)cc1 | inactive | inactive |
| C/C(=N\c1ccccc1)C1C(=O)NC(=O)NC1=O | inactive | inactive |
| O=C1NC(=O)C(/C=N/NS(=O)(=O)c2ccccc2)C(=O)N1 | inactive | inactive |
| CN1C(=O)C(/C(=N/Nc2ccc([N+](=O)[O-])cc2[N+](=O)[O-])c2ccc(O)cc2)C(=O)N(C)C1=O | inactive | inactive |
| COC(=O)N/N=C/C1C(=O)NC(=O)NC1=O | inactive | inactive |
| O=C1NC(=O)C(/C=N/Nc2ccc([N+](=O)[O-])cc2[N+](=O)[O-])C(=O)N1 | 125 µg/mL (≈ 372 µM) | inactive |
| O=C1NC(=O)C(/C=N/c2ccncc2)C(=O)N1 | inactive | inactive |
| CN1C(=O)C(=Cc2ccc(O)cc2O)C(=O)N(C)C1=O | 2 µg/mL (≈ 7.24 µM) | inactive |
| CN1C(=O)C(=Cc2ccc(O)cc2)C(=O)N(C)C1=O | inactive | inactive |
| COC(=O)N/N=C(\C)C1C(=O)NC(=O)NC1=O | inactive | inactive |
| C/C(=N\CCCCCC(=O)O)C1C(=O)NC(=O)NC1=O | inactive | inactive |
| C/C(=N\Nc1ccccc1)C1C(=O)NC(=O)NC1=O | 2 µg/mL (≈ 7.68 µM) | 2 µg/mL (≈ 7.68 µM) |
| C/C(=N\NS(=O)(=O)c1ccccc1)C1C(=O)NC(=O)NC1=O | inactive | inactive |
| COc1ccc(/C(=N\CCCCCC(=O)O)C2C(=O)NC(=O)NC2=O)cc1 | inactive | inactive |
| O=C1NC(=O)C(/C=N/c2cccc(O)c2)C(=O)N1 | inactive | inactive |
| O=C1NC(=O)C(=C/C=C/c2ccccc2)C(=O)N1 | inactive | 62 µg/mL (≈ 256 µM) |
| CN1C(=O)C(/C=N/c2ccc(-c3ccccc3)cc2)C(=O)N(C)C1=O | inactive | inactive |
| COC(=O)N/N=C(\c1ccc(O)cc1)C1C(=O)N(C)C(=O)N(C)C1=O | inactive | inactive |
| COc1ccc(C=C2C(=O)N(C)C(=O)N(C)C2=O)cc1 | inactive | inactive |
| COc1ccc(/N=C(\C)C2C(=O)N(C)C(=O)N(C)C2=O)cc1 | inactive | inactive |

| Structure (SMILES) | MIC80 (Nakaseomyces glabratus) | MIC80 (Candida albicans) |
| --- | --- | --- |
| CN1C(=O)C(/C=N/c2ccncc2)C(=O)N(C)C1=O | inactive | inactive |
| O=C1NC(=O)C(/C=N/c2ccc(-c3ccccc3)cc2)C(=O)N1 | inactive | inactive |
| CN1C(=O)C(/C=N/c2ccc(O)cc2)C(=O)N(C)C1=O | inactive | inactive |
| COc1ccc(/N=C/C2C(=O)NC(=O)NC2=O)cc1 | inactive | inactive |
| O=C1NC(=O)C(/C(=N/Nc2ccc([N+](=O)[O-])cc2[N+](=O)[O-])c2ccccc2)C(=O)N1 | inactive | inactive |
| C/C(=N\c1ccccc1)C1C(=O)N(C)C(=O)N(C)C1=O | inactive | inactive |
| CN(C)c1ccc(C=C2C(=O)NC(=O)NC2=O)cc1 | inactive | 62 µg/mL (≈ 239 µM) |
| CN/N=C/C1C(=O)NC(=O)NC1=O | inactive | inactive |
| CN1C(=O)C(/C=N/NS(=O)(=O)c2ccccc2)C(=O)N(C)C1=O | inactive | inactive |
| O=C1NC(=O)C(/C=N/Nc2ccccc2)C(=O)N1 | 2 µg/mL (≈ 8.12 µM) | 4 µg/mL (≈ 16.2 µM) |
| COc1ccc(/N=C/C2C(=O)N(C)C(=O)N(C)C2=O)cc1 | inactive | inactive |
| C/C(=N\Nc1ccc([N+](=O)[O-])cc1)C1C(=O)NC(=O)N(c2ccccc2)C1=O (stereo not drawn) | 16 µg/mL (≈ 42 µM) | 31.5 µg/mL (≈ 82.6 µM) |
| O=C1NC(=O)C(C(=NNc2ccc(C(=O)O)cc2)C2C(=O)NC(=O)NC2=O)C(=O)N1 | 125 µg/mL (≈ 300 µM) | inactive |
| O=C1NC(=O)C(/C=N/c2ccccc2)C(=O)N1 | inactive | inactive |
| C/C(=N\N)C1C(=O)NC(=O)NC1=O | inactive | inactive |
| COC(=O)N/N=C(\c1ccc([N+](=O)[O-])cc1)C1C(=O)NC(=O)NC1=O | inactive | inactive |
| CN1C(=O)C(=C/C=C/c2ccccc2)C(=O)N(C)C1=O | 125 µg/mL (≈ 462 µM) | 62 µg/mL (≈ 229 µM) |
| CN1C(=O)C(/C=N/c2ccc([N+](=O)[O-])cc2)C(=O)N(C)C1=O | inactive | inactive |
| O=C1NC(=O)C(=Cc2ccc3ccccc3c2)C(=O)N1 | inactive | 125 µg/mL (≈ 469 µM) |
| Cc1ccc(S(=O)(=O)N/N=C/C2C(=O)N(C)C(=O)N(C)C2=O)cc1 | inactive | inactive |
| O=C1NC(=O)C(=Cc2ccccc2O)C(=O)N1 | 8 µg/mL (≈ 34.5 µM) | inactive |
| C/C(=N\NS(=O)(=O)c1ccccc1)C1C(=O)N(C)C(=O)N(C)C1=O | inactive | inactive |
| C/C(=N\c1ccncc1)C1C(=O)N(C)C(=O)N(C)C1=O | inactive | inactive |
| CN1C(=O)C(/C=N/c2nnc[nH]2)C(=O)N(C)C1=O | inactive | inactive |
| O=C1NC(=O)N(c2ccccc2)C(=O)C1/C(=N/Nc1ccc([N+](=O)[O-])cc1[N+](=O)[O-])c1ccccc1 (stereo not drawn) | inactive | inactive |
